# Paper PMC10243129 (Proceedings of the National Academy of Sciences of the …, 2023)
# Legend:
# [1] = target: T1, human MCM•cob(II)alamin (Homo sapiens, UniProt P22033); assay: Metabolite binding to MCM•cob
# T1 sequence (P22033 33-750): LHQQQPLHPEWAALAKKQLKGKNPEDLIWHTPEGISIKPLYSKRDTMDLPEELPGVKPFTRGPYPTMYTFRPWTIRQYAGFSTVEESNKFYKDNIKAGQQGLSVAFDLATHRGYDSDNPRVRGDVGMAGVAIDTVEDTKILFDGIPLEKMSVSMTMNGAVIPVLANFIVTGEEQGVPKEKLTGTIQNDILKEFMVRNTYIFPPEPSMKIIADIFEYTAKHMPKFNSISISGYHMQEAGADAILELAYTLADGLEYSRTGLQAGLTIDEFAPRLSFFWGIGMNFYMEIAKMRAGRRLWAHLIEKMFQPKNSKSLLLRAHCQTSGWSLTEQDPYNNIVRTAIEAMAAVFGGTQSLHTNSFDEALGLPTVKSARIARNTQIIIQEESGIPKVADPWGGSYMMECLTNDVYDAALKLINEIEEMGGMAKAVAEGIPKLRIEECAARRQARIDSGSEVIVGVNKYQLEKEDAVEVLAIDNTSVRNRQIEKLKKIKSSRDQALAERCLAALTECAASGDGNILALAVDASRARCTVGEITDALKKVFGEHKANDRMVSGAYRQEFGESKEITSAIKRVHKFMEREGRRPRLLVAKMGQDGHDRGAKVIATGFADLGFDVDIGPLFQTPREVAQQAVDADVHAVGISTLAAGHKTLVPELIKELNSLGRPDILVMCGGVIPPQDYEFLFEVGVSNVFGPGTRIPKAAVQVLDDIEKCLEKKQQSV
# Procedure, shortened: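 Cob(II)alamin was made by photolysis of 1.2 mM AdoCbl (stock) in anaerobic water and quantified with ε474 9.2 cm⁻¹ mM⁻¹. Work was done in an anaerobic chamber (<0.2 ppm O₂) with 40 µM cob(II)alamin and 20 µM MCM dimer in Buffer A at 20 °C. For the screen, metabolites were added at 5 mM and spectra recorded after 15 min. For Kd, metabolite was titrated, A460 read after 10 min, and data fitted to a quadratic binding equation.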
# [2] = target: T1, human MCM•cob(II)alamin; assay: Stopped-flow spectroscopy of ADP/ATP binding to MCM•cob
# Procedure, shortened: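 Anaerobic stopped-flow with diode-array detection was run at 25 °C. MCM•cob(II)alamin was preformed from 80 µM cob(II)alamin and 40 µM MCM dimer (stock) in Buffer A for 10 min, then rapidly mixed with 0.25–2.5 mM ADP or ATP. A460 traces were fitted to a single exponential for kobs. kon came from linear regression of kobs on metabolite concentration, and koff from titration Kd and kon.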
# [3] = target: T2, Mycobacterium tuberculosis MCM (Mycobacterium tuberculosis, UniProt P9WJK5); assay: Kinetics of M. tuberculosis MCM•cob; format: biochemical; conditions: in air
# T2 sequence (P9WJK5 1-750): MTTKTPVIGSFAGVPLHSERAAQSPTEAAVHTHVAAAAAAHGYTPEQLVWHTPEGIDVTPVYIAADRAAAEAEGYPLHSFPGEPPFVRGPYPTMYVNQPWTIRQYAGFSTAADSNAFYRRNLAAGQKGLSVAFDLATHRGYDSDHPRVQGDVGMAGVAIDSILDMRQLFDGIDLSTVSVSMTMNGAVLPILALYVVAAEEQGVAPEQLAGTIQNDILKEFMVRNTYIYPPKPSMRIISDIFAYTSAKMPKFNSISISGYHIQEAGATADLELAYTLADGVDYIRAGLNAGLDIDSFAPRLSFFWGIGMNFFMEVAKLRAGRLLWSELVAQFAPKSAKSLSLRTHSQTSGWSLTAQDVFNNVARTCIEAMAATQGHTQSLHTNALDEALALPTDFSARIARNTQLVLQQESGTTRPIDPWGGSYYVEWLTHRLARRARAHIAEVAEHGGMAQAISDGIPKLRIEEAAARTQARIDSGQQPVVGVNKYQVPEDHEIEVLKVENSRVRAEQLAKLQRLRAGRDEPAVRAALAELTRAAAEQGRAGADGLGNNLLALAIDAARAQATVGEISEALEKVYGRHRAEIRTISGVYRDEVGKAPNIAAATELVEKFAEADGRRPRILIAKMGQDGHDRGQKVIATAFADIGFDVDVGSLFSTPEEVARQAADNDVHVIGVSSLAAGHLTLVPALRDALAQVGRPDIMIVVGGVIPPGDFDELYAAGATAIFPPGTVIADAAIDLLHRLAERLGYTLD
# T2 sequence (P9WJK7 1-615 partner): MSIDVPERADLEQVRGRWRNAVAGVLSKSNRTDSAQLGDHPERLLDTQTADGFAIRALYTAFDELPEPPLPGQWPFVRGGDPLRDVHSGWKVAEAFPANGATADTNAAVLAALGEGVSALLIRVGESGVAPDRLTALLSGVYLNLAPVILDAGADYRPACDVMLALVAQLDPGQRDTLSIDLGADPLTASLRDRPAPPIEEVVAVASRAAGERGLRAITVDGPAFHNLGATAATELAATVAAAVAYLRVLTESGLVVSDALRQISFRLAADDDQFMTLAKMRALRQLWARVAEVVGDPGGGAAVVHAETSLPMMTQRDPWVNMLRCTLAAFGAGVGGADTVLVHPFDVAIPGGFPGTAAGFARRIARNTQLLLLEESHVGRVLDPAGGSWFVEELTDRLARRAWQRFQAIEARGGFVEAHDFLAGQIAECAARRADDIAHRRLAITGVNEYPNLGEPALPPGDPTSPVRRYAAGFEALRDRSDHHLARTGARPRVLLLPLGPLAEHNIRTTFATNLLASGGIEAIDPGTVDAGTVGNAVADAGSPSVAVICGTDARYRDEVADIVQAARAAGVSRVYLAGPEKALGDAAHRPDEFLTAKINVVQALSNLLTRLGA
# [4] = target: T3, human MCM, CblA and ATR (Homo sapiens, UniProt P22033); assay: CblA-dependent cob; format: biochemical; conditions: cob(II)alamin transfer MCM to ATR, anaerobic, 25 °C, 5 mM ADP or 0.5 mM M-CoA
# T3 sequence (P22033 33-750): T1 sequence (P22033 33-750)
# Procedure, shortened: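 Recombinant human MCM, CblA and ATR expressed in E. coli. Metabolite (ADP or M-CoA) was added to the MCM solution. A464 was followed for 20 min; transfer extent came from Δε464 5.6 cm⁻¹ mM⁻¹, and kobs from a single-exponential fit.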
# [5] = target: T4, human ATR (Homo sapiens, UniProt Q96EY8); assay: ATP-triggered release of AdoCbl from ATR into solution; format: biochemical; conditions: ATR•AdoCbl without PPPi, confirmed after separation with a 10 kDa cutoff filter
# T4 sequence (Q96EY8 33-250): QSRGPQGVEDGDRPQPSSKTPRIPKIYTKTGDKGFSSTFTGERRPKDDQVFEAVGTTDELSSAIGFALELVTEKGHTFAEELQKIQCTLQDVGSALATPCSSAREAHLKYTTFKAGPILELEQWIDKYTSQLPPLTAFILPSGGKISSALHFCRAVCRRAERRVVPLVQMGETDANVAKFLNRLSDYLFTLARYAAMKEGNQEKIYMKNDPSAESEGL
# [6] = target: ATR; conditions: PPPi on ATR ternary product complex; ref [14]; cited from earlier work
# [7] = target: T5, human MCM (Homo sapiens, UniProt P22033); assay: Kinetics of human MCM•cob; format: biochemical; conditions: absence of ligands, in air, 25 °C
# T5 sequence (P22033 33-750): T1 sequence (P22033 33-750)
# Procedure, shortened: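 The MCM•cob(II)alamin sample (40 µM cob(II)alamin, 20 µM MCM dimer) was prepared in anaerobic Buffer A at pH 7.5. Oxidation was started by twofold dilution with aerobic buffer. H₂OCbl formation was followed as the rise in absorbance at 350 nm versus time, giving kobs.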
SMILES,Kd [1] [µM],Rate of transfer (kobs) [4] [min⁻¹],further results
"C[C@H]1O[C@@H](n2cnc3c(N)ncnc32)[C@H](O)[C@@H]1O [5′-dAdo, 5′-deoxyadenosine]",4.2 ± 2.1,–,–
"Nc1ncnc2c1ncn2[C@@H]1O[C@H](COP(=O)(O)OP(=O)(O)O)[C@@H](O)[C@H]1O [ADP, adenosine diphosphate]",44 ± 4.2,0.24 ± 0.01,fold higher kon of ADP versus ATP ([2]; ADP vs ATP): ~ 100 fold; rate of ADP binding relative to oxidation of cob(II)alamin on MCM ([2]; assuming a cellular ADP concentration of 6 mM): ~ 600 fold; Effect on oxidation of cob(II)alamin bound to M. tuberculosis MCM [3]: prevented
"Nc1ncnc2c1ncn2[C@@H]1O[C@H](COP(=O)(O)OP(=O)(O)OP(=O)(O)O)[C@@H](O)[C@H]1O [ATP, adenosine triphosphate]",30 ± 5,–,AdoCbl released from ATR into solution [5]: 40%
"CC(C)(COP(=O)(O)OP(=O)(O)OC[C@H]1O[C@@H](n2cnc3c(N)ncnc32)[C@H](O)[C@@H]1OP(=O)(O)O)[C@@H](O)C(=O)NCCC(=O)NCCS [CoA, Coenzyme A]",118 ± 13,0.92 ± 0.06,–
"O=P(O)(O)OP(=O)(O)OP(=O)(O)O [PPPi, sodium triphosphate pentabasic]",–,–,Kd [6]: < 0.4 µM
C/C1=C2/[N-][C@H]([C@H](CC(N)=O)[C@@]2(C)CCC(=O)NC[C@@H](C)OP(=O)([O-])O[C@H]2[C@@H](O)[C@@H](n3cnc4cc(C)c(C)cc43)O[C@@H]2CO)[C@]2(C)N=C(/C(C)=C3N=C(/C=C4N=C1[C@@H](CCC(N)=O)C\4(C)C)[C@@H](CCC(N)=O)[C@]\3(C)CC(N)=O)[C@@H](CCC(N)=O)[C@]2(C)CC(N)=O.[Co+2] [cob(II)alamin],–,–,kobs of oxidation of MCM-bound cob(II)alamin to H2OCbl [7]: 0.08 min⁻¹
